Data set [1] has as its system Mycobacterium tuberculosis. The data set is described as follows: Antimycobacterial activity against Mycobacterium tuberculosis H37Rv after 3 to 7 days by rapid direct susceptibility test. Format: functional. The essentials:
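Two-fold DMSO dilutions, 0.0125 to 200 μg/mL for H37Rv and 0.062 to 128 μg/mL for the MDR strain (resistant to INH, RIF and ethambutol), mixed with suspension containing 4×10^-3 mg cells. Sealed plates incubated at 37 °C in a wet box. Growth was read visually under high magnification at 3 days and again 7 days later. MIC is the lowest concentration giving complete growth inhibition.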

A short description of data set [2]: Cytotoxicity against African green monkey Vero cells assessed as reduction in cell viability after 72 hrs by MTT assay. The data set is classed as cell-based. To be noted: chlorocebus sabaeus. The essentials: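 VERO cells kept in MEM with Earle's salts + 10% FBS, 37 °C, 5% CO2; seeded 1×10^4 cells/well, recovered 24 h, then medium swapped for assay medium with compound (DMSO-dissolved, 1000 to 4 μg/mL) or drug-free. Viability by MTT after 72 h exposure; CC50 calculated by Bliss analysis.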

Data set [3] concerns Mycobacterium tuberculosis. The data set is described as follows: Potency index, ratio of gatifloxacin MIC90 to compound MIC90 for Mycobacterium tuberculosis H37Rv. The data set is classed as functional.
Data set [4] relates to Mycobacterium tuberculosis. Put plainly: Potency index, ratio of rifampicin MIC90 to compound MIC90 for Mycobacterium tuberculosis H37Rv. The data set is classed as functional.

Among the data in ChEMBL document CHEMBL4118076, “Azide-alkyne cycloaddition towards 1H-1,2,3-triazole-tethered gatifloxacin and isatin conjugates: Design, synthesis and in vitro anti-mycobacterial evaluation” (Eur J Med Chem, 2017) are MIC90, CC50 and Ratio values, retold here.

Converted amounts (≈) assume the structure as drawn.

`COc1c(N2CCN(Cc3cn(CCN4C(=O)C(=O)c5cc(F)ccc54)nn3)C(C)C2)c(F)cc2c(=O)c(C(=O)O)cn(C3CC3)c12` (centres undefined) came in with an MIC90 in data set [1] of 0.78 µg/mL (≈ 1.2 µM). Also, in data set [2], the CC50 at 72 h was 125 µg/mL (≈ 193 µM). Regarding `NNC(=O)c1ccncc1` [ISONIAZID], the MIC90 in data set [1] turned out to be 0.05 µg/mL (≈ 0.365 µM). As to `COc1c(N2CCN(Cc3cn(CCN4C(=O)/C(=N\O)c5ccccc54)nn3)C(C)C2)c(F)cc2c(=O)c(C(=O)O)cn(C3CC3)c12` (centres undefined), the MIC90 in data set [1] is 3.12 µg/mL (≈ 4.84 µM). For the same molecule, the CC50 at 72 h in data set [2] was 250 µg/mL (≈ 388 µM).

As for `COc1c(N2CCNC(C)C2)c(F)cc2c(=O)c(C(=O)O)cn(C3CC3)c12` (centres undefined) [GATIFLOXACIN], in data set [1], the MIC90 worked out at 0.78 µg/mL (≈ 2.08 µM). Consider `CO/N=C1\C(=O)N(CCn2cc(CN3CCN(c4c(F)cc5c(=O)c(C(=O)O)cn(C6CC6)c5c4OC)CC3C)nn2)c2ccc(Cl)cc21` (centres undefined), for which the Ratio in data set [3] and in data set [4] was 4 - 8 in each case. Also, in data set [1], the MIC90 stood at 0.1 µg/mL (≈ 0.144 µM). Besides, in data set [2], the 50% cytotoxic concentration (CC50) at 72 h came out at 7.8 µg/mL (≈ 11.3 µM). On to `COc1c(N2CCN(Cc3cn(CCN4C(=O)C(=O)c5ccccc54)nn3)C(C)C2)c(F)cc2c(=O)c(C(=O)O)cn(C3CC3)c12` (centres undefined), for which the MIC90 in data set [1] stood at 1.56 µg/mL (≈ 2.48 µM). In data set [2], the CC50 at 72 h was 125 µg/mL (≈ 199 µM). In data set [1], `COc1c(N2CCN(Cc3cn(CCN4C(=O)C(=O)c5cc(C)ccc54)nn3)C(C)C2)c(F)cc2c(=O)c(C(=O)O)cn(C3CC3)c12` (centres undefined) gave an MIC90 of 1.56 µg/mL (≈ 2.42 µM). Besides, in data set [2], the half-maximal cytotoxic concentration (CC50) at 72 h turned out to be 250 µg/mL (≈ 388 µM). With `COc1c(N2CCN(Cc3cn(CCN4C(=O)/C(=N\O)c5cc(Cl)ccc54)nn3)C(C)C2)c(F)cc2c(=O)c(C(=O)O)cn(C3CC3)c12` (centres undefined), the MIC90 in data set [1] came out at 0.78 µg/mL (≈ 1.15 µM). Further, the CC50 at 72 h in data set [2] is 31.2 µg/mL (≈ 45.9 µM). `CO/N=C1\C(=O)N(CCn2cc(CN3CCN(c4c(F)cc5c(=O)c(C(=O)O)cn(C6CC6)c5c4OC)CC3C)nn2)c2ccc(C)cc21` (centres undefined) returned an MIC90 in data set [1] of 1.56 µg/mL (≈ 2.32 µM). For the same molecule, the 50% cytotoxic concentration (CC50) at 72 h in data set [2] was 31.2 µg/mL (≈ 46.4 µM).

On to `COc1c(N2CCN(Cc3cn(CCN4C(=O)C(=O)c5cc(Cl)ccc54)nn3)C(C)C2)c(F)cc2c(=O)c(C(=O)O)cn(C3CC3)c12` (centres undefined), for which, in data set [1], the MIC90 came to 0.39 µg/mL (≈ 0.587 µM). The 50% cytotoxic concentration (CC50) at 72 h in data set [2] amounted to 62.5 µg/mL (≈ 94.1 µM). On to `CO/N=C1\C(=O)N(CCn2cc(CN3CCN(c4c(F)cc5c(=O)c(C(=O)O)cn(C6CC6)c5c4OC)CC3C)nn2)c2ccccc21` (centres undefined), for which the MIC90 in data set [1] was 0.78 µg/mL (≈ 1.18 µM). Besides, the CC50 at 72 h in data set [2] was 62.5 µg/mL (≈ 94.9 µM). `CO[C@H]1/C=C/O[C@@]2(C)Oc3c(C)c(O)c4c(O)c(c(/C=N/N5CCN(C)CC5)c(O)c4c3C2=O)NC(=O)/C(C)=C\C=C\[C@H](C)[C@H](O)[C@@H](C)[C@@H](O)[C@@H](C)[C@H](OC(C)=O)[C@@H]1C` [RIFAMPIN] returned an MIC90 in data set [1] of 0.39 µg/mL (≈ 0.474 µM). In the case of `COc1c(N2CCN(Cc3cn(CCN4C(=O)/C(=N\O)c5cc(F)ccc54)nn3)C(C)C2)c(F)cc2c(=O)c(C(=O)O)cn(C3CC3)c12` (centres undefined), in data set [1], the MIC90 is 1.56 µg/mL (≈ 2.35 µM). In addition, the 50% cytotoxic concentration (CC50) at 72 h in data set [2] turned out to be 7.8 µg/mL (≈ 11.8 µM).

In turn, `COc1c(N2CCN(Cc3cn(CCN4C(=O)/C(=N\O)c5cc(C)ccc54)nn3)C(C)C2)c(F)cc2c(=O)c(C(=O)O)cn(C3CC3)c12` (centres undefined) gave an MIC90 in data set [1] of 6.25 µg/mL (≈ 9.49 µM). The CC50 at 72 h in data set [2] was determined as 62.5 µg/mL (≈ 94.9 µM). In data set [1], `CO/N=C1\C(=O)N(CCn2cc(CN3CCN(c4c(F)cc5c(=O)c(C(=O)O)cn(C6CC6)c5c4OC)CC3C)nn2)c2ccc(F)cc21` (centres undefined) returned an MIC90 of 0.2 µg/mL (≈ 0.296 µM). Moreover, the 50% cytotoxic concentration (CC50) at 72 h in data set [2] stood at 7.8 µg/mL (≈ 11.5 µM).
